In ChEMBL document CHEMBL3739412, “Addressing cytotoxicity of 1,4-biphenyl amide derivatives: Discovery of new potent and selective 17β-hydroxysteroid dehydrogenase type 2 inhibitors” (Bioorg Med Chem Lett, 2016):
Active and inactive are the calls of the source. The calls are words filed in the database; no cut-off is given here.

How the values were obtained:
[1] = biological target: T1, 17-beta-hydroxysteroid dehydrogenase type 2 (Homo sapiens) (UniProt P37059); experiment: Inhibition of 17beta-HSD2 in human placental microsomal fraction using E2/NAD+ as substrate/cofactor at 1 uM after 20 mins by HPLC analysis; details: Placenta
T1 sequence (whole entry): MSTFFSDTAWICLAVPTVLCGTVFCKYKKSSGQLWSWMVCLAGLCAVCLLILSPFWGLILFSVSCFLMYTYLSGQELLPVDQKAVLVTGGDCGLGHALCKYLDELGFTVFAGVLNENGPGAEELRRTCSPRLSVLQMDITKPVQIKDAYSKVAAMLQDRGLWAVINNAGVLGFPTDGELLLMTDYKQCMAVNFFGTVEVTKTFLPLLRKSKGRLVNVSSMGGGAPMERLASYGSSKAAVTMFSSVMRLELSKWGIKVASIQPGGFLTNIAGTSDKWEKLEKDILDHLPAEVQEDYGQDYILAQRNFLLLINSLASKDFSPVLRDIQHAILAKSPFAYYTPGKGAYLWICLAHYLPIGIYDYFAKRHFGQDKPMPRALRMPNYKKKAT
Method in brief: (§1)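 Enzyme source is human placenta, microsomal fraction. Substrate is estradiol (E2) at 500 nM, with NAD+ as cofactor. Values are the mean of at least two determinations, with standard deviation below 20%.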

Homo sapiens = species: Homo sapiens; experiment: Selectivity ratio of IC50 for 17beta-HSD1 in human placental cytosolic fraction to IC50 for 17beta-HSD2 in human placental microsomal fraction
[2] = Half life in human liver S9 fraction at 1 uM after 5 to 60 mins by LC-MS/MS analysis; type: ADME, subcellular
[3] = Cytotoxicity against HEK293 cells assessed as cell viability after 66 hrs by MTT assay; type: cell-based; details: human, read-out: LD50
[4] = Cytotoxicity against HEK293 cells assessed as cell viability at 6.25 uM after 66 hrs by MTT assay; type: cell-based; details: human, read-out: Activity
[5] = biological target: T2, 17-beta-hydroxysteroid dehydrogenase type 1 (Homo sapiens, UniProt P14061); experiment: Inhibition of 17beta-HSD1 in human placental cytosolic fraction using E1/NADH as substrate/cofactor after 10 mins by HPLC analysis
T2 sequence (P14061 whole entry): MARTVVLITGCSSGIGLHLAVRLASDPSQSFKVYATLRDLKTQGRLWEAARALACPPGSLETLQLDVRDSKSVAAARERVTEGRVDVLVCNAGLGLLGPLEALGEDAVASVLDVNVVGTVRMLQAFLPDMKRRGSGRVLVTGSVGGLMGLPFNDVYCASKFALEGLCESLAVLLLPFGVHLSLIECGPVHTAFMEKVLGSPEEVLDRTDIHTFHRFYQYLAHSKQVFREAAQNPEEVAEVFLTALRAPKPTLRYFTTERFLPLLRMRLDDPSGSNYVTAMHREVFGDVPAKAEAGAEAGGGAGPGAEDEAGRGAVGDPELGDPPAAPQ
Method in brief: (§2)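 Enzyme source is human placenta, cytosolic fraction. Substrate is estrone (E1) at 500 nM, with NADH as cofactor. Values are the mean of at least two determinations, with standard deviation below 20%.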

[6] = biological target: T3, 17-beta-hydroxysteroid dehydrogenase type 1 (Homo sapiens) (UniProt P14061); experiment: Inhibition of 17beta-HSD1 in human placental cytosolic fraction using E1/NADH as substrate/cofactor at 1 uM after 10 mins by HPLC analysis; method in brief: as §2
T3 sequence (whole entry): T2 sequence (P14061 whole entry)

[7] = biological target: T4, 17-beta-hydroxysteroid dehydrogenase type 2 (Homo sapiens, UniProt P37059); experiment: Inhibition of 17beta-HSD2 in human placental microsomal fraction using E2/NAD+ as substrate/cofactor after 20 mins by HPLC analysis; parameters: species or system Placenta; method in brief: as §1
T4 sequence (P37059 whole entry): T1 sequence (whole entry)

Question: Which inhibition [1] does the source give for COc1cccc(N(C)C(=O)c2ccc(-c3ccc(C)c(C)c3)cc2)c1 here?
Answer: 75%

Question: What about the Ratio IC50 (Homo sapiens) of the same compound?
Answer: 44

Question: And the half-life at 1 µM [2]?
Answer: 107 min

Question: And the CC50 at 66 h [3]?
Answer: < 6.25 µM

Question: And the viability at 66 h, 6.25 µM [4]?
Answer: 34%

Question: Which IC50 [5] does the source give for Cc1cccc(N(C)C(=O)c2ccc(Oc3ccccc3C)cc2)c1 here?
Answer: Not Active

Question: What about the inhibition [1] of the same compound?
Answer: 55%

Question: And the inhibition [6]?
Answer: inactive

Question: Which inhibition [1] does the source give for COc1cccc(C(=O)N2CCN(c3cccc(C)c3)CC2)c1 here?
Answer: inactive

Question: And the inhibition [6]?
Answer: inactive

Question: What does the source list for Cc1cccc(N2CCN(S(=O)(=O)c3cccc(O)c3)CC2)c1?
Answer: inhibition [1]: 27%; inhibition [6]: inactive

Question: For Cc1cccc(Oc2ccc(C(=O)N(C)c3cccc(C)c3)cc2)c1, which IC50 [7] is on record?
Answer: 300 nM

Question: And the IC50 ([5]; read-out: IC50)?
Answer: 16.1 µM

Question: And the Ratio IC50 (Homo sapiens)?
Answer: 54

Question: And the CC50 at 66 h [3]?
Answer: 25 µM

Question: Which inhibition [1] does the source give for COc1cccc(S(=O)(=O)N2CCN(c3ccc(F)c(OC)c3)CC2)c1 here?
Answer: 15%

Question: And the inhibition [6]?
Answer: inactive

Question: Which results are given for Cc1ccc(N2CCN(C(=O)c3cccc(O)c3)CC2)cc1?
Answer: inhibition [1]: inactive; inhibition [6]: inactive

Question: Which IC50 [7] does the source give for COc1cccc(N(C)C(=O)C2CCC(c3ccc(Cl)cc3)CC2)c1 (stereo unspecified) here?
Answer: 290 nM

Question: What about the IC50 ([5]; read-out: IC50) of the same compound?
Answer: 60.1 µM

Question: And the Ratio IC50 (Homo sapiens)?
Answer: 209

Question: What about the CC50 at 66 h [3] of the same compound?
Answer: > 12.5 µM

Question: With COc1cccc(C(=O)N2CCN(c3cccc(OC)c3)CC2)c1 as the compound, how does the inhibition [1] read?
Answer: inactive

Question: And the inhibition [6]?
Answer: inactive

Question: With COc1cccc(N2CCN(S(=O)(=O)c3cccc(OC)c3)CC2)c1 as the compound, how does the inhibition [1] read?
Answer: inactive

Question: And the inhibition [6]?
Answer: inactive

Question: With O=S(=O)(c1cccc(O)c1)N1CCN(c2cccc(O)c2)CC1 as the compound, how does the inhibition [1] read?
Answer: 25%

Question: And the inhibition [6]?
Answer: inactive

Question: For O=S(=O)(c1cccc(O)c1)N1CCN(c2ccc(F)c(O)c2)CC1, which inhibition [1] is on record?
Answer: 48%

Question: What about the inhibition [6] of the same compound?
Answer: inactive

Question: Which results are given for Cc1cccc(N(C)C(=O)c2ccc(Oc3ccccc3)cc2)c1?
Answer: IC50 [5]: Not Active; inhibition [1]: 59%; inhibition [6]: inactive

Question: Which results are given for Cc1cccc(N2CCN(C(=O)c3cccc(O)c3)CC2)c1?
Answer: inhibition [1]: 16%; inhibition [6]: inactive

Question: What does the source list for COc1ccc(Oc2ccc(C(=O)N(C)c3cccc(OC)c3)cc2)cc1?
Answer: IC50 [7]: 310 nM; IC50 ([5]; read-out: IC50): 9.6 µM; Ratio IC50 (Homo sapiens): 31; CC50 at 66 h [3]: 25 µM

Question: What does the source list for COc1cccc(C(=O)N2CCN(c3ccc(C)cc3)CC2)c1?
Answer: inhibition [1]: 16%; inhibition [6]: inactive

Question: Which results are given for Cc1ccc(Oc2ccc(C(=O)N(C)c3cccc(C)c3)cc2)cc1?
Answer: IC50 [7]: 160 nM; IC50 ([5]; read-out: IC50): 26.3 µM; Ratio IC50 (Homo sapiens): 168; CC50 at 66 h [3]: 25 µM

Question: Which results are given for COc1cccc(C(=O)N2CCN(c3ccccc3)CC2)c1?
Answer: inhibition [1]: 14%; inhibition [6]: inactive

Question: What does the source list for COc1cccc(N(C)C(=O)c2ccc(Oc3ccc([N+](=O)[O-])cc3)cc2)c1?
Answer: IC50 [5]: Not Active; inhibition [1]: 43%; inhibition [6]: inactive

Question: For O=C(c1cccc(O)c1)N1CCN(c2ccccc2)CC1, which inhibition [1] is on record?
Answer: 27%

Question: And the inhibition [6]?
Answer: inactive

Question: Which inhibition [1] does the source give for COc1cccc(S(=O)(=O)N2CCN(c3cccc(C)c3)CC2)c1 here?
Answer: 16%

Question: What about the inhibition [6] of the same compound?
Answer: inactive

Question: For COc1cccc(N(C)C(=O)c2ccc(Oc3ccc(Cl)cc3)cc2)c1, which inhibition [1] is on record?
Answer: 51%

Question: What about the inhibition [6] of the same compound?
Answer: 13%

Question: Which IC50 [5] does the source give for CN(C(=O)c1ccc(Oc2ccc(O)cc2)cc1)c1cccc(O)c1 here?
Answer: Not Active

Question: And the inhibition [1]?
Answer: 43%

Question: What about the inhibition [6] of the same compound?
Answer: inactive
